Laboratory results from ChEMBL document CHEMBL2062381, “Synthesis and in vitro evaluation of new chloroquine-chalcone hybrids against chloroquine-resistant strain of Plasmodium falciparum” (Bioorg Med Chem Lett, 2012).
Converted amounts (≈) assume the structure as drawn.

Key:
Plasmodium yoelii = assay: Inhibition of beta hematin formation in Plasmodium yoelii infected swiss mouse RBC after 16 hrs; type: functional, organism-based
Method in brief: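 Source material was plasma from male Swiss mice (15–20 g) inoculated with 1 × 10⁵ P. yoelii-infected RBCs. Blood was taken by cardiac puncture at 50% parasitemia into 2.0% citrate and centrifuged. The 1.0 mL mix held 100 mM sodium acetate pH 5.1, plasma, hemin substrate and compound at […]. It ran in triplicate for 16 h at 37 °C with rotary shaking. The washed β-hematin pellet was dissolved in NaOH and read at 400 nm. IC50 came from nonlinear regression.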

[1] = Selectivity index, ratio of IC50 for african green monkey Vero cells to IC50 for Plasmodium falciparum; type: toxicity, cell-based; settings: read-out: Ratio IC50
Method in brief: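 SI = CC50/IC50. CC50 was measured in Vero monkey kidney cells (C1008) by MTT after 72 h exposure to compound dilutions, using nonlinear regression. IC50 came from a 72 h SYBR Green I fluorescence assay in P. falciparum (1.0% parasitized cells, 0.8% parasitaemia, mostly ring stages, 37 °C, 5% CO2). Those values came from logit regression.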

Plasmodium falciparum [2] = assay: Antimalarial activity against chloroquine-susceptible Plasmodium falciparum 3D7 after 72 hrs by SYBR Green-I based fluorescence assay; type: functional, organism-based; settings: 3D7, 72 h
Method in brief: (§1)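 Asynchronous culture (>80% rings), 1.0% parasitized cell suspension at 0.8% parasitaemia, exposed to twofold serial dilutions of compound (DMSO stock 5 mg/mL). Incubated 72 h at 37 °C under 5% CO₂ in air. Lysis buffer with SYBR Green I added, then 1 h at 37 °C. Fluorescence read at 485/530 nm. IC₅₀ from logit regression of dose-response curves. Mean of three experiments in triplicate.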

Plasmodium falciparum [3] = assay: Antimalarial activity against chloroquine-resistant Plasmodium falciparum K1 after 72 hrs by SYBR Green-I based fluorescence assay; type: functional, organism-based; method in brief: as §1
[4] = Inhibition of hydrogen peroxide-mediated hemin decomposition assessed as remaining hemin level at 20 uM after 30 mins by […] (reference value: 43%); type: functional
Method in brief: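 Hemin (in 0.1 N NaOH) was mixed with BSA in 0.2 M sodium acetate pH 5.1 and compound, then equilibrated for 10 min at room temperature. The reaction was started with 20 mM H2O2 and ran 30 min at room temperature. Read-out was the decrease in Soret absorbance at 405 nm, reported as % hemin remaining. Controls used water instead of H2O2. Data are the mean of three experiments in triplicate.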

[5] = Plasmodium falciparum, K1, 72 h, read-out: IC50

Q: With `COc1ccc(OC)c(/C=C(\Oc2ccc(/C=N/Nc3ccnc4cc(Cl)ccc34)cc2)C(=O)c2ccc(Cl)cc2)c1` as the molecule, how does the IC50 (Plasmodium yoelii) read?
A: 25 µg/mL (≈ 41.8 µM)

Q: What about the selectivity ratio [1] of the same molecule?
A: 669

Q: And the IC50 (Plasmodium falciparum [2])?
A: 250 nM

Q: And the IC50 (Plasmodium falciparum [3]; [5])?
A: 125 nM

Q: For `O=C(COc1ccc(/C=N/Nc2ccnc3cc(Cl)ccc23)cc1)c1ccc(Cl)cc1`, which IC50 (Plasmodium yoelii) is on record?
A: 16.4 µg/mL (≈ 36.4 µM)

Q: What about the selectivity ratio [1] of the same molecule?
A: 800

Q: And the IC50 (Plasmodium falciparum [2])?
A: 36.7 nM

Q: What about the IC50 (Plasmodium falciparum [3]; [5]) of the same molecule?
A: 126 nM

Q: Which IC50 (Plasmodium yoelii) does the source give for `COc1ccc(/C=C(\Oc2ccc(/C=N/Nc3ccnc4cc(Cl)ccc34)cc2)C(=O)c2ccc(Cl)cc2)cc1` here?
A: 17.6 µg/mL (≈ 31 µM)

Q: What about the selectivity ratio [1] of the same molecule?
A: 2050

Q: And the IC50 (Plasmodium falciparum [2])?
A: 48.1 nM

Q: And the IC50 (Plasmodium falciparum [3]; [5])?
A: 96.9 nM

Q: Which IC50 (Plasmodium yoelii) does the source give for `Cc1ccc(/C=C(\Oc2ccc(/C=N/Nc3ccnc4cc(Cl)ccc34)cc2)C(=O)c2ccc(Cl)cc2)cc1` here?
A: 5.58 µg/mL (≈ 10.1 µM)

Q: What about the selectivity ratio [1] of the same molecule?
A: 1620

Q: What about the IC50 (Plasmodium falciparum [2]) of the same molecule?
A: 112 nM

Q: What about the IC50 (Plasmodium falciparum [3]; [5]) of the same molecule?
A: 97.9 nM

Q: Which results are given for `COc1ccc(/C=C(\Oc2ccc(/C=N/Nc3ccnc4cc(Cl)ccc34)cc2)C(=O)c2ccc(Cl)cc2)cc1OC`?
A: IC50 (Plasmodium yoelii): 3.46 µg/mL (≈ 5.78 µM); selectivity ratio [1]: 1440; IC50 (Plasmodium falciparum [2]): 84 nM; Activity [4]: 59%; IC50 (Plasmodium falciparum [3]; [5]): 97.8 nM

Q: Which IC50 (Plasmodium yoelii) does the source give for `O=C(/C(=C/c1ccc(F)cc1)Oc1ccc(/C=N/Nc2ccnc3cc(Cl)ccc23)cc1)c1ccc(Cl)cc1` here?
A: 15.6 µg/mL (≈ 28 µM)

Q: What about the selectivity ratio [1] of the same molecule?
A: 6200

Q: What about the IC50 (Plasmodium falciparum [2]) of the same molecule?
A: 29.1 nM

Q: And the IC50 (Plasmodium falciparum [3]; [5])?
A: 102 nM

Q: Which results are given for `O=C(/C(=C/c1ccoc1)Oc1ccc(/C=N/Nc2ccnc3cc(Cl)ccc23)cc1)c1ccc(Cl)cc1`?
A: IC50 (Plasmodium yoelii): 3.74 µg/mL (≈ 7.08 µM); selectivity ratio [1]: 962; IC50 (Plasmodium falciparum [2]): 57.3 nM; Activity [4]: 53%; IC50 (Plasmodium falciparum [3]; [5]): 115 nM

Q: For `COc1cc(OC)c(OC)cc1/C=C(\Oc1ccc(/C=N/Nc2ccnc3cc(Cl)ccc23)cc1)C(=O)c1ccc(Cl)cc1`, which IC50 (Plasmodium yoelii) is on record?
A: 10.6 µg/mL (≈ 16.9 µM)

Q: And the selectivity ratio [1]?
A: 728

Q: What about the IC50 (Plasmodium falciparum [2]) of the same molecule?
A: 90.5 nM

Q: What about the IC50 (Plasmodium falciparum [3]; [5]) of the same molecule?
A: 89.5 nM

Q: Which results are given for `O=C(/C(=C/c1ccc(F)cc1F)Oc1ccc(/C=N/Nc2ccnc3cc(Cl)ccc23)cc1)c1ccc(Cl)cc1`?
A: selectivity ratio [1]: 1040; IC50 (Plasmodium falciparum [2]): 139 nM; IC50 (Plasmodium falciparum [3]; [5]): 170 nM

Q: With `COc1ccc(/C=C(\Oc2ccc(/C=N/Nc3ccnc4cc(Cl)ccc34)cc2)C(=O)c2ccc(Cl)cc2)c(OC)c1OC` as the molecule, how does the IC50 (Plasmodium yoelii) read?
A: 3.52 µg/mL (≈ 5.6 µM)

Q: What about the selectivity ratio [1] of the same molecule?
A: 837

Q: What about the IC50 (Plasmodium falciparum [2]) of the same molecule?
A: 124 nM

Q: What about the Activity [4] of the same molecule?
A: 63%

Q: What about the IC50 (Plasmodium falciparum [3]; [5]) of the same molecule?
A: 82.9 nM

Q: What does the source list for `O=C(/C(=C/c1ccc(Cl)cc1)Oc1ccc(/C=N/Nc2ccnc3cc(Cl)ccc23)cc1)c1ccc(Cl)cc1`?
A: IC50 (Plasmodium yoelii): 8.38 µg/mL (≈ 14.6 µM); selectivity ratio [1]: 1210; IC50 (Plasmodium falciparum [2]): 145 nM; IC50 (Plasmodium falciparum [3]; [5]): 199 nM

Q: Which results are given for `O=C(/C(=C/c1cccc([N+](=O)[O-])c1)Oc1ccc(/C=N/Nc2ccnc3cc(Cl)ccc23)cc1)c1ccc(Cl)cc1`?
A: IC50 (Plasmodium yoelii): 5.72 µg/mL (≈ 9.8 µM); selectivity ratio [1]: 1340; IC50 (Plasmodium falciparum [2]): 128 nM; IC50 (Plasmodium falciparum [3]; [5]): 315 nM

Q: Which results are given for `O=C(/C(=C/c1ccc(Cl)cc1Cl)Oc1ccc(/C=N/Nc2ccnc3cc(Cl)ccc23)cc1)c1ccc(Cl)cc1`?
A: IC50 (Plasmodium yoelii): 5.91 µg/mL (≈ 9.73 µM); selectivity ratio [1]: 560; IC50 (Plasmodium falciparum [2]): 295 nM; IC50 (Plasmodium falciparum [3]): Not Active

Q: For `O=C(/C(=C/c1ccc([N+](=O)[O-])cc1)Oc1ccc(/C=N/Nc2ccnc3cc(Cl)ccc23)cc1)c1ccc(Cl)cc1`, which IC50 (Plasmodium yoelii) is on record?
A: 12.8 µg/mL (≈ 21.9 µM)

Q: What about the IC50 (Plasmodium falciparum [2]) of the same molecule?
A: > 500 nM

Q: And the IC50 (Plasmodium falciparum [3])?
A: Not Active

Q: Which IC50 (Plasmodium yoelii) does the source give for `CCN(CC)CCCC(C)Nc1ccnc2cc(Cl)ccc12` (configuration not stated) [CHLOROQUINE] here?
A: 3.75 µg/mL (≈ 11.7 µM)

Q: And the Activity [4]?
A: 65%

Q: Which IC50 (Plasmodium yoelii) does the source give for `O=C(/C(=C/c1ccccc1)Oc1ccc(/C=N/Nc2ccnc3cc(Cl)ccc23)cc1)c1ccc(Cl)cc1` here?
A: 5.66 µg/mL (≈ 10.5 µM)

Q: And the selectivity ratio [1]?
A: 2360

Q: What about the IC50 (Plasmodium falciparum [2]) of the same molecule?
A: 78.8 nM

Q: What about the IC50 (Plasmodium falciparum [3]; [5]) of the same molecule?
A: 110 nM

Q: For `COc1cc(/C=C(\Oc2ccc(/C=N/Nc3ccnc4cc(Cl)ccc34)cc2)C(=O)c2ccc(Cl)cc2)cc(OC)c1OC`, which IC50 (Plasmodium yoelii) is on record?
A: 10.8 µg/mL (≈ 17.2 µM)

Q: And the selectivity ratio [1]?
A: 970

Q: What about the IC50 (Plasmodium falciparum [2]) of the same molecule?
A: 95.3 nM

Q: What about the IC50 (Plasmodium falciparum [3]; [5]) of the same molecule?
A: 123 nM
